Measurements collected from several papers.
Compare with care: the assays were run in different laboratories.
HDAC8: Histone deacetylase 8 (HDAC8, Homo sapiens, UniProt Q9BY41)
TACR2: Substance-K receptor (TACR2, Homo sapiens, UniProt P21452)
ALOX5: Polyunsaturated fatty acid 5-lipoxygenase (ALOX5, Homo sapiens, UniProt P09917)

For `CCN1CCN(Cc2ccc(NC(=O)c3ccc(C)c(Oc4ccnc5[nH]ccc45)c3)cc2C(F)(F)F)CC1`, the inhibition was -20.3% (Mitogen-activated protein kinase kinase kinase 4 (MAP3K4, Homo sapiens, UniProt Q9Y6R4); target engagement in cells, inhibitor, chemoproteomics; A-375; 50 nM).
The inhibition of `O=C(/C=C/c1ccc(O)c(O)c1)O[C@@H]1C[C@](O)(C(=O)O)C[C@@H](O)[C@H]1O` is reported as 58.2% (HDAC8; enzyme activity, inhibitor; 10 µM).
With `N#Cc1cc(Cn2c(N3CCCC3)nc3ccccc32)ccc1F` the inhibition was -36.9% (5-hydroxytryptamine receptor 1D (HTR1D, Homo sapiens, UniProt P28221); cell-free assay; 10 µM).
For `COc1cc(Cl)c(C(=O)N[C@@H](CN[C@H]2CC[C@@H](N)CC2)Cc2ccc(C#N)cc2)cc1-c1ccc(CN[C@H](C)c2ccc(C)cc2)o1`, the inhibition was 12% (Somatostatin receptor type 4 (SSTR4, Homo sapiens, UniProt P31391); calcium signal, antagonist; 10 µM).
With `Oc1cccc(Nc2nc(-c3ccc(F)cc3F)cs2)c1` the inhibition was 31.5% (TACR2; cell-free assay; 10 µM).
`CCn1ccc(=S)c(O)c1C` gave an inhibition of greater than 70% (ALOX5; enzyme activity, inhibitor, fluorescence; 1 mM).
`COc1ccc(Cc2nnc(NS(=O)(=O)c3cccc4ccccc34)s2)cc1` gave an inhibition of 59% (Glutathione hydrolase 1 proenzyme (Homo sapiens, UniProt P19440); enzyme activity in cells, inhibitor; NIH3T3; 100 µM).
For `O=c1cc(-c2ccc(O)c(O)c2)oc2cc(O)cc(O)c12`, the inhibition was 67.2% (HDAC8; enzyme activity, inhibitor; 10 µM).
The inhibition of `Cc1occ(O)c(=O)c1C(=O)O` is reported as greater than 70% (ALOX5; enzyme activity, inhibitor, fluorescence; 1 mM).
For `CC1(C)CC[C@]2(C)CC[C@]3(C)[C@H]4CC=C5[C@@H](CC[C@H](O)C5(C)C)[C@]4(C)CC[C@@]3(C)[C@@H]2C1`, the inhibition was 44.8% (HDAC8; enzyme activity, inhibitor; 10 µM).
The inhibition of `O=C(c1ccc(Cl)cc1)N(Cc1ccccc1)C1CCCCC1` is reported as 15% (TACR2; cell-free assay; 10 µM).
With `CC(=O)O[C@@H]1c2c(ccc3ccc(=O)oc23)OC(C)(C)[C@@H]1OC(=O)C1(C)OC1C` (stereo partly drawn) the inhibition was 43.5% (HDAC8; enzyme activity, inhibitor; 10 µM).
`COc1ccc(CCCn2ncc3c2nc(N)n2nc(-c4ccco4)nc32)cc1` has an inhibition of 6% (Adenosine receptor A3 (Mus musculus, UniProt Q61618); ligand displacement, radioligand; 10 µM, cell membranes).
With `CC1(C)CC[C@]2(C)CC[C@]3(C)C(=CC[C@@H]4[C@@]5(C)CC[C@H](O)C(C)(C)[C@@H]5CC[C@]43C)[C@@H]2C1` the inhibition was 34.9% (HDAC8; enzyme activity, inhibitor; 10 µM).
The inhibition of `CN(C)C1CCN(CC#Cc2nn(C3CCCC3)c3nc(NCc4ccccc4)ncc23)C1` (stereo not drawn) is reported as 7% (G protein-coupled receptor kinase 4 (GRK4, Homo sapiens, UniProt P32298); enzyme activity, inhibitor, FRET; 0.1 µM).
